Source: publication PMC9989852 (Food and chemical toxicology : an international journal …, 2022)
Where two headings read alike, the source gives them in different places.

Columns and labels:
B6C3F1 mice [1] = conditions: dermal exposure; Supplemental Table 8; ref Weatherly et al., 2021; cited from earlier work
[2] = tested on: auricular draining lymph nodes (dLNs); test: Draining lymph node phenotyping by flow cytometry after 28-day dermal exposure; type: in vivo, B6C3F1 mice; conditions: 0.5%, 28 days
Outline: (§1)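 Female B6C3F1 mice (5/group) received 25 μl/ear daily to the dorsal ears in acetone. About 24 h after the last dose, tissues went into RPMI: both auricular dLNs, half spleen and one ear pinna. Single-cell suspensions were acquired on an LSR II, with populations gated per supplemental strategy and FMO gating controls. Results are mean ± SE, n=5, by one-way ANOVA.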

ear pinna [3] = test: Skin; type: in vivo, B6C3F1 mice; conditions: 0.5%, dermal, 28 days
Outline: as §1

spleen = test: Spleen phenotyping by flow cytometry after 28-day dermal exposure; type: in vivo, B6C3F1 mice; conditions: 0.5%, 28 days
Outline: as §1

liver = test: Liver histopathology after 28-day dermal exposure; type: in vivo, B6C3F1 mice; conditions: 0.5%, 28 days
Outline: (§2)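 Female B6C3F1 mice (5/group) received 25 μl/ear on the dorsal ear surfaces daily, with acetone as vehicle. Tissues were formalin-fixed about 24 h after the last dose: liver remainder, half spleen, right kidney and half ear pinna. Sections were paraffin-embedded, cut at 5 μm and stained with H&E. A veterinary pathologist read them per STP guideline and graded 1 (minimal) to 5 (severe) by extent.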

kidney, spleen = test: Kidney and spleen histopathology after 28-day dermal exposure; type: in vivo, B6C3F1 mice; conditions: 0.5%, 28 days
Outline: as §2

[4] = PFAS concentration in serum; type: in vivo, B6C3F1 mice; conditions: 0.5%, dermal, 28 days
Outline: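 Serum came by cardiac puncture about 24 h after the final daily ear dose (25 μl/ear, acetone vehicle; female B6C3F1 mice). Samples underwent solid-phase extraction and LC/MS/MS. Short-chain analytes were quantified as linear isomer only; the legacy comparator was quantified as linear plus branched. Data are mean ± SE of 4–5 mice, one-way ANOVA with Dunnett's vs vehicle.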

[5] = PFAS concentration in pooled urine; type: in vivo, B6C3F1 mice; conditions: B6C3F1, mouse, urine, topical, 0.5 % w/v
Outline: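 Urine was caught in a weigh boat as it was excreted during CO2 euthanasia, about 24 h after the final daily ear dose (25 μl/ear, acetone vehicle; female B6C3F1 mice). The 5 mice per group were pooled, with variable volume. Samples underwent solid-phase extraction and LC/MS/MS, as linear isomer for short-chain analytes and linear plus branched for the comparator. Each group gave a single value without statistics.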

B6C3F1 mice [6] = test: Organ weights and body weight after 28-day dermal exposure; type: in vivo; conditions: 0.5%, 28 days
B6C3F1 mice [7] = test: Serum chemistries after 28-day dermal exposure; type: in vivo; conditions: 28 days
Outline: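 Female B6C3F1 mice received daily dorsal ear application (25 μl/ear, acetone vehicle). About 24 h after the last dose, blood was taken by cardiac puncture. Serum was separated by centrifugation and stored at −20 °C. ALKP, BUN, glucose and cholesterol were read on a Catalyst DX analyzer. Data are mean ± SE of 4–5 mice, ANOVA with Dunnett's; ALKP was also tested by linear regression (p < 0.05).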

liver (caudate) = test: Liver gene expression; type: in vivo, B6C3F1 mice; conditions: 0.5%, dermal, 28 days
Outline: (§3)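 Dosing was daily topical to both dorsal ears (25 μl/ear, acetone vehicle) in female B6C3F1 mice. Liver caudate lobe or half ear pinna was stored in RNAlater and homogenized in RLT buffer. RNA was isolated on RNeasy columns with DNase, and 1–2 μg was reverse-transcribed. TaqMan real-time PCR was read as 2−ΔΔCT vs vehicle, normalized to β-actin. Statistics: ANOVA/Dunnett's, or Kruskal-Wallis/Dunn's for unequal variance.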

ear pinna [8] = test: Skin; type: in vivo, B6C3F1 mice; conditions: 0.5%, dermal, 28 days; remark: listed apart in the source
Outline: as §3

skin [9] = test: Irritation at the site of dermal application; type: in vivo, B6C3F1 mice; conditions: 0.5%, 28 days
[10] = ref ATSDR, 2021; cited from earlier work
skin [11] = conditions: concentrations up to 2%; ref Shane et al., 2020; cited from earlier work

## O=C(O)C(F)(F)C(F)(F)C(F)(F)F [PFBA, heptafluorobutyric acid]
B6C3F1 mice [1]
  serum cholesterol: elevated cholesterol
  serum glucose levels: increase in glucose levels

## O=C(O)C(F)(F)C(F)(F)C(F)(F)C(F)(F)C(F)(F)C(F)(F)C(F)(F)F [PFOA, perfluorooctanoic acid, reference compound]
[2]
  dLN B-cells: no B-cell changes
  dLN CD4^+ T-cells, cell number and frequency: decreased
  dLN MHCII MFI on B-cells: decrease
  dLN eosinophil cell number: decrease
  total dLN cellularity: neither PFOA (Supplemental Table 3) nor PFBA (Supplemental Table 9) induced changes
Ear pinna [3]
  skin CD11b + F4/80+ DCs, frequency and cell number: significantly decreased
  skin CD11b− F4/80 DCs, frequency and cell number: significantly decreased
  skin CD11b− F/480+ DCs, frequency and cell number: significantly decreased
  skin CD45^+ cells, frequency and cell number: significantly decreased
  skin eosinophils, frequency and cell number: significantly decreased
  skin total DCs, frequency and cell number: significantly decreased
spleen
  spleen MFI of MHCII on B-cells: decrease
  spleen MFI of MHCII on DCs: decrease
  spleen frequency of CD4^+ T-cells: increase
  spleen frequency of CD8^+ T-cells: increase
  spleen frequency of CD11b + Ly6C + cells: decrease
  spleen frequency of CD11b + Ly6C− cells: decrease
  spleen frequency of CD11b + cells: decrease
  spleen frequency of NK cells: decrease
  spleen frequency of neutrophils: increase
  spleen number of B-cells: significant decrease
  spleen number of CD4^+ T-cells: significant decrease
  spleen number of CD11b + Ly6C + cells: significant decrease
  spleen number of CD11b + Ly6C− cells: significant decrease
  spleen number of CD11b + cells: significant decrease
  spleen number of NK cells: significant decrease
  spleen number of eosinophils: significant decrease
  spleen number of total DCs: significant decrease
  spleen total cell number: significant decrease
liver
  liver hepatocellular hypertrophy (diffuse), marked (incidence): 5/5
kidney, spleen
  spleen decreased lymphocyte cellularity, mild (incidence): 2/5
[4]
  PFAS serum concentration vs vehicle: significant increase
[5]
  concentration at 24 h: 260 µg/mL
B6C3F1 mice [6]
  body weight: significant decrease
  kidney weight (% body weight), increase: 8%
  liver weight (% body weight), increase: 120%
  spleen weight (% body weight), decrease: 41%
  thymus weight (% body weight), decrease: 71%
B6C3F1 mice [7]; 0.5%
  serum ALKP, increase: 112%
  serum BUN: No change
  serum cholesterol: No change
  serum glucose, decrease: 44%
B6C3F1 mice [7]; any concentration, data not shown
  serum alanine aminotransferase (ALT): No change
Liver (caudate)
  liver Cd36 gene expression, increase: 12.2 fold
  liver Ehhadh gene expression, increase: 57.7 fold
  liver Lpl gene expression, increase: 13.1 fold
  liver Pparδ gene expression: decrease
  liver Serpine1 gene expression, increase: 10.5 fold
Ear pinna [8]
  skin Flg gene expression: increased
  skin Pparγ gene expression: significant decrease
  skin Pparδ gene expression: slight significant increase
  skin Serpine1 gene expression: significant increase
Skin [9]
  irritation at the site of application: no irritation
[10]
  half-life in humans: 2.1–10.1 years
Skin [11]
  signs of skin irritation: did not show any signs of irritation
